Data as given in ChEMBL document CHEMBL1759907, “Identification and optimization of tetrahydro-2H-3-benzazepin-2-ones as squalene synthase inhibitors” (Bioorg Med Chem Lett, 2011).

How the values were obtained:
Squalene synthase = target: T1, Squalene synthase (Homo sapiens, UniProt P37268); assay: Inhibition of squalene synthase assessed as conversion of […] to [3H]squalene after 10 mins by scintillation counting
T1 sequence (P37268 whole entry): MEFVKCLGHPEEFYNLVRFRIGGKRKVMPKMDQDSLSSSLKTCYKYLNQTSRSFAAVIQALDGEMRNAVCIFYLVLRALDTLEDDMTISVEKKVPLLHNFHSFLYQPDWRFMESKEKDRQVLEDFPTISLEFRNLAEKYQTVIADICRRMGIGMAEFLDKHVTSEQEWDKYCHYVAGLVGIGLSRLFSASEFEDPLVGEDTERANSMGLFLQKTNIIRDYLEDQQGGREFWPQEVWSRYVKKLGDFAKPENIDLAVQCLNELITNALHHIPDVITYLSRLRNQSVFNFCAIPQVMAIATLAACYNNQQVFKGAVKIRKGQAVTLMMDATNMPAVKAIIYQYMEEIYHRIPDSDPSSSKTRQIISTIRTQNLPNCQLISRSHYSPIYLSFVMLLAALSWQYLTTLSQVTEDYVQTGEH
Procedure, shortened: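 Reaction started with farnesyl pyrophosphate plus 0.2 nM trans,trans-[1-3H]-FPP and run for 10 min at 37 °C. Extracted with chloroform/methanol/5 N NaOH, adjusted to 2 mM squalene; organic phase counted by scintillation. Mean of three experiments.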

[1] = Metabolic stability in human liver microsomes assessed as compound remaining after 60 mins; type: ADME, Microsome; settings: read-out: Stability
Mus musculus = assay: Inhibition of hepatic cholesterol biosynthesis in NMRI mouse at 3 mg/kg, po administered 1 hr before administering [14C]mevalonate as substrate measured after 10 mins; type: functional

| Compound | IC50 (Squalene synthase) [nM] | remaining at 1 h [1] [%] | inhibition in vivo at 3 mg/kg (Mus musculus) [%] |
| --- | --- | --- | --- |
| Cc1ccc2c(c1)[C@@H](c1ccccc1Cl)CN(CC(=O)O)C(=O)[C@@H]2CC(C)C (racemic) | > 20000 |  |  |
| CCOC(=O)CN1C[C@H](c2ccccc2Cl)c2cc(Cl)ccc2[C@@H](CC(C)C)C1=O (racemic) | > 20000 |  |  |
| C=C(C)C[C@H]1C(=O)N(CC(=O)O)C[C@H](c2ccccc2Cl)c2cc(Cl)ccc21 (racemic) | 5500 |  |  |
| COc1cccc([C@H]2CN(CC(=O)N3CCC(C(=O)O)CC3)C(=O)[C@@H](CC(C)C)c3ccc(Cl)cc32)c1OC | > 20000 |  |  |
| CC(C)C[C@H]1C(=O)N(CC(=O)N2CCC(CC(=O)O)CC2)C[C@H](c2ccccc2Cl)c2cc(Cl)ccc21 (racemic) | 1400 | 70 | 25 |
| COc1ccccc1[C@H]1CN(CC(=O)O)C(=O)[C@H](CC(C)C)c2ccc(Cl)cc21 (racemic) | 1900 |  |  |
| COc1ccccc1[C@H]1CN(CC(=O)N2CCC(C(=O)O)CC2)C(=O)[C@H](CC(C)C)c2ccc(Cl)cc21 (racemic) | 500 | 72 | 39 |
| COc1cccc([C@H]2CN(CC(=O)O)C(=O)[C@H](CC(C)C)c3ccc(Cl)cc32)c1OC (racemic) | 1200 |  |  |
| COc1cccc([C@H]2CN(CC(=O)N3CCC(C(=O)O)CC3)C(=O)[C@H](CC(C)C)c3ccc(Cl)cc32)c1OC (racemic) | 450 | 78 |  |
| COc1ccccc1[C@H]1CN(CC(=O)N2CCCCC2)C(=O)[C@H](CC(C)C)c2ccc(Cl)cc21 (racemic) | 370 | 2 |  |
| CC(C)C[C@H]1C(=O)N(CC(=O)O)C[C@H](c2ccccc2Cl)c2cc(F)ccc21 (racemic) | > 20000 |  |  |
| CC(C)C[C@H]1C(=O)N(CC(=O)O)C[C@H](c2ccccc2)c2cc(Cl)ccc21 (racemic) | 15300 |  |  |
| CC(C)C[C@H]1C(=O)N(CC(=O)N2CCC(C(=O)O)CC2)C[C@H](c2ccccc2Cl)c2cc(Cl)ccc21 (racemic) | 930 | 53 | 25 |
| CC(C)C[C@H]1C(=O)N(CC(=O)O)C[C@H](c2ccccc2Cl)c2ccccc21 (racemic) | > 20000 |  |  |
| CC(C)(O)C[C@H]1C(=O)N(CC(=O)O)C[C@H](c2ccccc2Cl)c2cc(Cl)ccc21 (racemic) | > 20000 |  |  |
| COc1cccc([C@@H]2CN(CC(=O)N3CCC(C(=O)O)CC3)C(=O)[C@H](CC(C)C)c3ccc(Cl)cc32)c1OC | 220 | 89 | 47 |
| CC(C)C[C@H]1C(=O)N(CC(=O)NCCCCCC(=O)O)C[C@H](c2ccccc2Cl)c2cc(Cl)ccc21 (racemic) | 2400 |  |  |
| O=C(O)CN1C[C@H](c2ccccc2Cl)c2cc(Cl)ccc2[C@@H](Cc2ccccc2)C1=O (racemic) | > 20000 |  |  |
| CC(C)C[C@H]1C(=O)N(CC(=O)O)C[C@H](c2ccccc2Cl)c2cc(Cl)ccc21 (racemic) | 3300 | 60 |  |
| CC(C)C[C@H]1C(=O)N(CC(=O)O)C[C@H](c2ccccc2Br)c2cc(Cl)ccc21 (racemic) | 2200 |  |  |
